Measured values from ChEMBL document CHEMBL3860031, “Design, synthesis and antitrypanosomal activity of some nitrofurazone 1,2,4-triazolic bioisosteric analogues” (Eur J Med Chem, 2016).

Legend:
[1] = Cytotoxicity against non-infected human U2OS cells assessed as decrease in number of cells after 96 hrs by Draq5 staining-based high content screening assay; format: toxicity, cell-based
In short: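 Separate plate with non-infected U2OS cells (700/well, DMEM + 10% FBS) and compounds in 15-point 2-fold dilutions, top 200 µM, 1% DMSO final. After 96 h, fixed with 4% paraformaldehyde, stained with 5 µM Draq5, cells counted by imaging. CC50 from sigmoidal variable-slope curve fitting.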

[2] = Selectivity index, ratio of CC50 for human U2OS cells infected with amastigote stage of Trypanosoma cruzi Y to EC50 for amastigote stage of Trypanosoma cruzi Y; format: toxicity, cell-based; details: U2OS cells infected with Trypanosoma cruzi Y amastigotes, read-out: Ratio CC50/EC50
In short: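 S.I. = CC50/EC50 from the infected U2OS high-content assay. When CC50 could not be calculated, S.I. = highest tested concentration/EC50.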

Trypanosoma cruzi = experiment: Antitrypanosomal activity against amastigote stage of Trypanosoma cruzi Y infected in human U2OS cells after 96 hrs by Draq5 staining-based high content screening assay; format: functional, cell-based
In short: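 U2OS cells (700/well, high glucose DMEM + 10% heat-inactivated FBS) seeded and incubated 24 h at 37 °C/5% CO2. Infected next day with 2800 Y strain trypomastigotes from LLC-MK2 cultures in low glucose DMEM + 2% FBS. Compounds added on day 3 as 15-point 2-fold dilutions, 1% DMSO final, top 200 µM. After 96 h, fixed in 4% paraformaldehyde, 5 µM Draq5 stain, imaged. Infection ratio normalized to infected/uninfected DMSO controls. EC50 from sigmoidal variable-slope fit. Duplicate wells, three independent experiments.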

[3] = Cytotoxicity against human U2OS cells infected with amastigote stage of Trypanosoma cruzi Y assessed as decrease in number of cells after 96 hrs by Draq5 staining-based high content screening assay; format: toxicity, cell-based; details: U2OS cells infected with Trypanosoma cruzi Y amastigotes
In short: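 Run on the same infected U2OS plates as the antiparasitic read (700 cells/well, 2800 Y strain trypomastigotes, compounds from day 3, 15-point 2-fold dilutions, top 200 µM, 1% DMSO final). Cells fixed after 96 h with 4% paraformaldehyde and stained with 5 µM Draq5. Total cell count compared with DMSO-treated infected controls. CC50 = concentration giving 50% cell number, from sigmoidal variable-slope fit. Three independent experiments.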

Row | SMILES | Activity [1] | selectivity ratio [2] | EC50 (Trypanosoma cruzi) [µM] | Emax (Trypanosoma cruzi) [%] | CC50 at 96 h [3] [µM]
1 | O=C(Cn1cncn1)c1ccc(F)cc1F | Non-Toxic | > 1.4 | 144 | 68.7 | –
2 | O=C(Cn1cnc([N+](=O)[O-])n1)c1ccc(F)cc1F | Non-Toxic | > 36 | 5.53 | 87 | –
3 | NC(=O)NN=C(Cn1cnc([N+](=O)[O-])n1)c1ccc(F)cc1F | Non-Toxic | > 2 | 101 | 95.2 | –
4 | NC(=O)NN=C(Cn1cncn1)c1ccc(F)cc1F | Non-Toxic | > 3.1 | 63.1 | 96.6 | –
5 | NC(=S)NN=C(Cn1cnc([N+](=O)[O-])n1)c1ccc(F)cc1F | Non-Toxic | > 9.27 | 21.6 | 92.8 | –
6 | NC(=S)NN=C(Cn1cncn1)c1ccc(F)cc1F | Non-Toxic | > 13 | 15.4 | 95.2 | –
7 | O=C(Cn1ccnc1[N+](=O)[O-])NCc1ccccc1 [BENZNIDAZOLE] | – | > 101 | 3.96 | 104 | –
8 | CC1CS(=O)(=O)CCN1/N=C/c1ccc([N+](=O)[O-])o1 (stereo unspecified) [NIFURTIMOX] | – | 78.9 | 0.34 | 102 | 26.8
